Reference: ChEMBL document CHEMBL1132146, “Chemical stability and fate of the cytostatic drug ifosfamide and its N-dechloroethylated metabolites in acidic aqueous solutions” (J Med Chem, 1999)

Columns and labels:
[1] = pKa. (dissociation constant) of the compound; assay type: physicochemical
Outline: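 ³¹P NMR titration at 25 °C in aqueous 0.1 M NaCl to keep ionic strength constant. pH adjusted with NaOH or HCl and measured before and after each spectrum. pKa calculated from the pH dependence of the chemical shift.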

[2] = tested on: L1210; assay: In vitro antitumor activity against murine leukemic L1210 cells; No activity; assay type: functional, cell-based; conditions: Mus musculus
[3] = acute toxicity against rat after iv administration; assay type: organism-based; conditions: in vivo
Outline: (§1)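 Single iv or ip injection; two female SD rats or male CD2F1 mice per dose group. Lethality and clinical signs of toxicity observed for 28 days to give an approximate LD50. Animals kept specific-pathogen-free with pellet diet and acidified water (pH 3) ad libitum.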

[4] = tested on: P388; assay: In vivo antitumor activity against murine P388 leukemia; No activity; assay type: functional, organism-based; conditions: Mus musculus
[5] = acute toxicity against mouse after ip administration; assay type: organism-based; conditions: in vivo; outline: as §1
[6] = tested on: P388; assay: In vivo antitumor activity against murine P388 leukemia; Effective; assay type: functional, organism-based; conditions: Mus musculus

Structure (SMILES) | pKa [1] | Activity [2] | LD50 [3] | Activity [4] | LD50 [5] | Activity [6]
O=P1(O)NCCCO1 | 4.1 |  |  |  |  | 
O=P1(NCCCl)NCCCO1 (centres undefined) |  | No activity | 800 mg/kg | No activity |  | 
O=P(O)(O)OCCCN1CC1 |  | No activity |  | No activity | 180 mg/kg | 
O=P(O)(OCCCNCCCl)OP(=O)(O)OCCCNCCCl |  | No activity |  | No activity | > 1000 mg/kg | 
O=P1(NCCCl)OCCCN1CCCl (centres undefined) [IFOSFAMIDE] |  |  | 300 mg/kg |  | 700 mg/kg | Effective
NP1(=O)OCCCN1CCCl (centres undefined) |  |  | > 1000 mg/kg |  |  | 
NP1(=O)NCCCO1 (centres undefined) |  | No activity |  |  |  | 
NP(=O)(O)OCCCNCCCl | 2.3 |  |  |  |  | 
O=P(O)(O)OCCCNCCCl |  | No activity | 800 mg/kg | No activity |  | 
